{"data": "Results of several laboratories", "target": "Homeodomain-interacting protein kinase 2 (HIPK2, Homo sapiens, UniProt Q9H2X6)", "note": "Protocols differ between the studies behind these lines."}
{"Compound": "N[C@H]1CCN(c2nccc(-c3cnn4ncccc34)n2)C1", "assay": "binding", "conditions": "1 µM", "remaining binding [%]": 98}
{"Compound": "O=C(c1ccc(Nc2ncc(Cl)c(-c3cc4ccccc4s3)n2)cc1)N1CCC(N2CCCC2)CC1", "assay": "binding, competition with immobilised ligand", "conditions": "1 µM", "remaining binding [%]": 0.2}
{"Compound": "O=C(NCC1CCOCC1)c1n[nH]cc1NC(=O)c1c(F)cccc1F", "assay": "binding, competition with immobilised ligand", "conditions": "1 µM", "remaining binding [%]": 100}
{"Compound": "F[C@@H]1CCN(c2nccc(-c3cnn4ncccc34)n2)C1", "assay": "binding", "conditions": "1 µM", "remaining binding [%]": 100}
{"Compound": "O=C(NCCCN1CCOCC1)c1ccc(Nc2ncc(Cl)c(-c3ccc(Cl)s3)n2)cc1", "assay": "binding, competition with immobilised ligand", "conditions": "1 µM", "remaining binding [%]": 8.9}
{"Compound": "COc1cc(Nc2nccc(-c3cnn4nc(OC)ccc34)n2)cc(C(F)(F)F)c1", "assay": "binding, competition with immobilised ligand", "conditions": "1 µM", "remaining binding [%]": 34}
{"Compound": "Cc1c[nH]c2nccc(Oc3c(F)cc(Nc4cc(Cl)nc(N)n4)cc3F)c12", "assay": "cell-free assay, competition with immobilised ligand", "conditions": "0.1 µM", "remaining binding [%]": 90}
{"Compound": "Cc1cnn2ncc(-c3ccnc(N(C)C)n3)c2c1", "assay": "binding", "conditions": "1 µM", "remaining binding [%]": 63}
{"Compound": "Cc1cc(-n2nc(Cc3cc(F)cc(C(F)(F)F)c3)nc2C)ccc1C(N)=O", "assay": "cell-free assay, competition with immobilised ligand", "conditions": "1 µM", "remaining binding [%]": 100}
{"Compound": "CN(CCCC(F)(F)F)c1nccc(-c2cnn3ncccc23)n1", "assay": "binding", "conditions": "1 µM", "remaining binding [%]": 100}
{"Compound": "Cn1nc(C(F)(F)F)cc1-c1cnc(N2CCc3cc(S(=O)(=O)Nc4c(F)cc(Cl)cc4F)cc(N4CCCC4=O)c32)nc1", "assay": "cell-free assay, competition with immobilised ligand", "conditions": "1 µM", "remaining binding [%]": 74}
{"Compound": "CN(C)c1ncc(F)c(-c2cnn3ncccc23)n1", "assay": "binding", "conditions": "1 µM", "remaining binding [%]": 57}
{"Compound": "CC(C)(O)c1cncc(-c2nc3ccc(F)cc3n2C2CC2)c1", "assay": "cell-free assay, competition with immobilised ligand", "conditions": "1 µM", "remaining binding [%]": 100}
{"Compound": "CNC(=O)[C@@H]1CC[C@@H](n2c(-c3ccc4cnccc4c3)nc3ccc(C(=O)NCc4cccc(C(N)=O)c4)cc32)C1", "assay": "binding, competition with immobilised ligand", "conditions": "1 µM", "remaining binding [%]": 100}
{"Compound": "CC1=C(C#N)[C@@H](c2ccc3[nH]nc(C)c3c2)C(C#N)=C(c2ccc(Cl)cc2)N1", "assay": "cell-free assay, competition with immobilised ligand", "conditions": "1 µM", "remaining binding [%]": 86.1}
{"Compound": "C[C@H]1CCN(c2nccc(-c3cnn4ncccc34)n2)C1", "assay": "binding", "conditions": "1 µM", "remaining binding [%]": 45}
{"Compound": "O=C(NCCCN1CCOCC1)c1ccc(Nc2nccc(-c3cc4ccccc4s3)n2)cc1", "assay": "binding, competition with immobilised ligand", "conditions": "1 µM", "remaining binding [%]": 34}
{"Compound": "COc1ccnn2ncc(-c3ccnc(N(C)C)n3)c12", "assay": "binding", "conditions": "1 µM", "remaining binding [%]": 71}
{"Compound": "O=C(O)[C@H]1[C@H](Cn2nnc3ccccc3c2=O)CC[C@@H]1C(=O)c1ccc(OCCC2CCOCC2)cc1", "assay": "cell-free assay, competition with immobilised ligand", "conditions": "1 µM", "remaining binding [%]": 100}
{"Compound": "CCN1CCN(Cc2ccc(C(=O)Nc3ccc(C)c(Oc4ccc5c(c4)CC(=O)N5)c3)cc2C(F)(F)F)CC1", "assay": "binding, competition with immobilised ligand", "conditions": "1 µM", "remaining binding [%]": 100}
{"Compound": "CC(=O)Nc1c(C(C)=O)c(=O)n(C)c2nc(-c3ccc(Cl)cc3Cl)c(-c3ccc(Cl)cc3)cc12", "assay": "cell-free assay, competition with immobilised ligand", "conditions": "1 µM", "remaining binding [%]": 100}
{"Compound": "C=CC(=O)N1CCC(C(=O)NCC(=O)N2CCN(c3nc(-c4cnc(N)nc4C(F)F)nc(N4CCOCC4)n3)CC2)CC1", "assay": "binding, competition with immobilised ligand", "conditions": "1 µM", "remaining binding [%]": 83}
